An excerpt weighted towards active compounds, which were near 1.8% of everything screened.
CHRM5 antagonist: human M5 muscarinic receptor antagonists, primary screen, CHO cells, Fluo-8 calcium fluorescence; CHO-hM5 cells, ACh EC80; inhibition, % at 3 µM; actives 0.59% (n = 360,000); Muscarinic acetylcholine receptor M5 (Homo sapiens), P08912;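 active means inhibition above a per-plate cutoff, the mean of that plate's test compounds plus 3 SD, cut at about 27% in these data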
M4 antag: human M4 muscarinic receptor antagonists, primary screen, CHO cells, Fluo-8 calcium fluorescence; CHO-hM4 cells, ACh EC80; inhibition, % at 3 µM; actives 0.73% (n = 360,000); AID 624125, 2012;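 active means inhibition above its plate's cutoff, the mean inhibition of sample wells plus 3 SD, cut at about 27% in these data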
Target sequence (P08173 whole entry, looked up): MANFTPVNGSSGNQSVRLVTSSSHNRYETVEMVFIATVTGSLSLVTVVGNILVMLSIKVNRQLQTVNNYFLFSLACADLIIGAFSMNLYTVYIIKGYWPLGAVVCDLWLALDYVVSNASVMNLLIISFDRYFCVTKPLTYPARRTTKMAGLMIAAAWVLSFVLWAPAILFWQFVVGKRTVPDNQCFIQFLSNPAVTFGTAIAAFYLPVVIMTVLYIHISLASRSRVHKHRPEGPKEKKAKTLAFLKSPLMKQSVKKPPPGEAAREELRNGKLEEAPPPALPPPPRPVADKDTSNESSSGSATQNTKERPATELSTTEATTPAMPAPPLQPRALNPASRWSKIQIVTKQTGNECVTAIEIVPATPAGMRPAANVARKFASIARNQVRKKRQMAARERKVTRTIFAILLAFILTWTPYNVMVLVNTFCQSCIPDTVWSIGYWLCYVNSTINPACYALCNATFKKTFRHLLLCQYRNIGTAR
CHRM4 agonist: human M4 muscarinic receptor agonists, primary screen, CHO-K1 cells, Fluo-8 calcium fluorescence; Muscarinic acetylcholine receptor M4 (Homo sapiens), P08173; CHO-K1 hM4/Gqi5; vehicle 0%, full acetylcholine response 100%; activation, % at 3 µM; actives 0.14% (n = 360,000); AID 624127, 2012;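 active means activation above the run mean over all test wells plus 3 SD, cut at about 32% in these data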;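 further: peak over basal fluorescence ratio per well then scaled between controls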
CHRM5 agonist: human M5 muscarinic receptor agonists, primary screen, CHO-K1 cells, Fluo-8 calcium fluorescence | Muscarinic acetylcholine receptor M5 (Homo sapiens), P08912 | CHO-K1 hM5 cells; 0% DMSO wells, 100% maximal acetylcholine response | activation, % at 3 µM | actives 0.19% (n = 360,000) | AID 624037, 2012;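 active means activation above the run's mean over test compounds plus 3 SD, cut at about 23% in these data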;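 further: signal is peak over basal fluorescence ratio across the kinetic read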
CHRM4 PAM: human M4 muscarinic receptor positive allosteric modulators, primary screen, CHO-K1 cells, Fluo-8 calcium fluorescence; CHO-K1 hM4/Gqi5, ACh EC20; 0% = ACh EC20, 100% = maximal ACh; activation, % at 3 µM; actives 0.4% (n = 360,000);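 active means activation above its plate's cutoff, the mean activation of sample wells plus 3 SD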
CHRM5 PAM: human M5 muscarinic receptor positive allosteric modulators, primary screen, CHO-K1 cells, Fluo-8 calcium fluorescence | Muscarinic acetylcholine receptor M5 (Homo sapiens), P08912 | CHO-K1 hM5, ACh EC20 PAM; 0% = ACh EC20, 100% = ACh EC100 | activation, % at 3 µM | actives 0.3% (n = 360,000) | AID 624038, 2012;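 active means activation above the run cutoff, the mean activation of all test compounds plus 3 SD, cut at about 18% in these data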
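System – CHO-K1 hM5 cells · Compound – 3 µM, single dose · Incubation – compound preincubation 140 s before EC20 acetylcholine addition · Technique – Fluo-8 calcium fluorescence · Measure – Max/basal fluorescence ratio as % of EC20–EC100 ACh window · Benchmarks – low control EC20 acetylcholine (0%), high control EC100 acetylcholine (100%) · Replication – singlicate, one well per test compound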
Each line names hits and unclear results; the compound was inactive in the other large screens.

CC[C@@H](C)[C@H](NC(=O)OC(C)(C)C)c1nnc(S(=O)(=O)Cc2cc(C)ccc2C)o1	M4 antag 48
COc1ccc(NC(=O)CSc2ncnc3c2cnn3Cc2ccccc2)cc1OC	M4 antag 29
CC(=O)c1ccc(NC(=O)Nc2cccc(Cl)c2)cc1	CHRM5 antagonist 28
O=C(COC(=O)c1cc([N+](=O)[O-])ccc1NCCO)Nc1ccc2c(c1)OCO2	none
C=C(C)CSc1nnc(-c2ccc(OC)c(OC)c2)n1N	CHRM4 PAM 30.5
CCCn1cc(SCC(=O)Nc2ccc3c(c2)OCO3)c2ccccc21	CHRM5 agonist 29
Cc1ccnc(NS(=O)(=O)c2ccc(NC(=O)C3CC3)cc2)n1	none
CC(=O)Oc1ccccc1/C=C/c1ccc2ccccc2[n+]1C	CHRM5 antagonist 32
CC(=O)C(Cc1ccccc1)NC(=O)CN(C)Cc1ccccc1Cl (centres undefined)	none
COC(=O)CC1C(=O)NCCN1C(=O)c1ccc([N+](=O)[O-])cc1 (centres undefined)	none
CCc1ccc(C2CC(c3ccccc3Cl)Nc3nc(N)nn32)cc1 (centres undefined)	CHRM5 agonist 24
CN1C(=O)/C(=C/c2coc3ccc(O)cc3c2=O)SC1=S	none
O=C(Cc1ccsc1)NCC(=O)Nc1ccccc1Br	none
CNc1nc(NCCOc2ccccc2Cl)c2sccc2n1	none
CCCCCCOc1ccc(/C(C)=N/NC2=NCCN2)cc1[N+](=O)[O-]	none
COc1ccc(OCCSc2nc3nc(C)cc(C)n3n2)cc1	none
Cc1ccc(NS(=O)(=O)c2c(C)[nH]c(C)c2C(=O)N2CCCCC2)c(Cl)c1	none
CC(C)(C)CN1CCC(Oc2cccc(C(=O)NCCCOc3cccnc3)c2)CC1	CHRM5 antagonist 38, M4 antag 68
CCc1ccc(-c2nc(CN3CCC(C(=O)N4CCN(c5ccccn5)CC4)CC3)c(C)o2)cc1	none
CCOC(=O)C(=N/O)/C(C)=N/NC(=O)C(=O)Nc1ccc(Cl)cc1	CHRM5 antagonist 27
CCC(=O)N1CCN(c2nc3ccccc3s2)CC1	none
Cc1ccc(CSCC(=O)Nc2ccccc2C(=O)O)cc1	CHRM4 PAM 15
COc1ccc(C2/C=C\CN(C(=O)c3ccc(C)cc3)CC(=O)N2Cc2ccc(F)cc2)cc1 (centres undefined)	CHRM5 PAM 18
CN(C)CCN1C(=O)C(=O)/C(=C(/O)c2ccc(F)cc2)C1c1ccccc1F (centres undefined)	CHRM5 antagonist 29
C=CCC1(CC=C)CCCN1C(=O)c1cc(COc2ccc(C)nc2)on1	CHRM5 antagonist 51
CCCn1c(=S)[nH]c2cc(C(=O)N3CCN(c4ccccc4OC)CC3)ccc2c1=O	M4 antag 39
C#CCNC(=O)C1=C[C@@H](C2CCCCC2)[C@H](CCCO)[C@@H](OCC)O1	none
N#Cc1c(-c2ccc(Cl)cc2)c(-c2ccc(Cl)cc2)nn(CCO)c1=O	none
O=C(C1CCN(S(=O)(=O)c2ccc(F)cc2)CC1)N1CCCC(C(F)(F)F)C1 (centres undefined)	none
Cc1ccc(NC(=O)Cc2nn(C)c(=O)c3ccccc23)cc1F	M4 antag 33
CNS(=O)(=O)c1cc(NC(=O)CCNC(=O)c2ccco2)ccc1C	CHRM5 antagonist 27
CC(C)C(C)N(Cc1cccc(C(=O)O)c1)C(=O)c1ccc2ccccc2n1 (centres undefined)	CHRM5 PAM 22.5
C=C(Cl)COc1ccc2c(C)cc(=O)oc2c1	CHRM5 PAM 18.1
Cc1ccc(S(=O)(=O)N2C=CC(C(F)(F)F)=NCC2)cc1	CHRM4 PAM 18
COc1ccc(NC(=O)CSc2nncn2N)c(OC)c1	none
Cc1nc2sccn2c(=O)c1S(=O)(=O)N1CCN(c2ccccc2)CC1	M4 antag 61
Cc1cccc(NC(=O)CN2CCC(NC(=O)C3CCCCC3)CC2)c1C	none
COc1ccc(NC(=O)CNc2ccc(OC)c(S(=O)(=O)N3CCOCC3)c2)cc1	none
CCn1c(=O)c(C(=O)NNC(=O)c2ccccc2Cl)c(O)c2ccccc21	CHRM4 agonist 54.4
C[C@H]1CN([C@@H](C)CO)C(=O)CCCn2nncc2CO[C@@H]1CN(C)Cc1ccccc1C(F)(F)F	none
Cc1[nH]c2ccccc2c1CC#N	none
S=c1[nH]nc(CN2CCCCC2)n1Cc1ccccc1	M4 antag 31.5
CCOC(=O)C1CCCN(C(=O)c2ccc(F)c(Cl)c2)CC1 (centres undefined)	none
COc1ccc(NC(=S)NCCc2ccc(S(N)(=O)=O)cc2)c(OC)c1	CHRM5 antagonist 27
Cc1ccc(OCCCN2CCC(C(O)(c3ccccc3)c3ccccc3)CC2)cc1	CHRM5 antagonist 77.5, M4 antag 62.0
CCOC(=O)c1cc(N2CCCCC2)nc2ccccc12	CHRM5 antagonist 28
COc1ccc(NC(=O)C2(c3ccccc3)CCCC2)cc1	none
Cc1onc(-c2ccccc2)c1C(=O)Nc1nnc(N(C)Cc2ccccc2)s1	CHRM4 PAM 18
Cc1ccccc1Nc1c(-c2ccc(N3CCOCC3)cc2)nc2cnccn12	none
O=C(O)c1ccc(Cl)c(S(=O)(=O)N(Cc2ccccc2)c2ccccc2)c1	none
O=C(O)[C@H](Cc1ccccc1)N1C(=O)c2c(Cl)c(Cl)c(Cl)c(Cl)c2C1=O	none
O=C1NC(c2ccncc2)C(C(=O)c2cccs2)C(O)(C(F)(F)F)N1 (centres undefined)	M4 antag 30
CC(C)N(CC#CC(O)(c1ccccc1)c1ccccc1)C(C)C	CHRM5 antagonist 96, M4 antag 98
